Laboratory results reported in ChEMBL document CHEMBL1781932 (J Med Chem, 2011).
Converted amounts (≈) assume the structure as drawn.

Experiments:
[1] = test system: Pseudomonas aeruginosa; assay: Antimicrobial activity against tetracycline-susceptible Pseudomonas aeruginosa isolate 111 by CLSI dilution method; assay type: functional
Summary of the method: (§1)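 Broth microdilution per CLSI in fresh cation-adjusted Mueller Hinton broth, kept at 4 °C before testing, with defibrinated horse blood added as appropriate. Strains were from ATCC. MIC in µg/mL. Runs were accepted when comparator antibiotics against ATCC quality-control strains fell within recommended ranges.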

[2] = test system: Klebsiella pneumoniae; assay: Antimicrobial activity against tetracycline-resistant Klebsiella pneumoniae isolate 153 harboring tetA gene by CLSI dilution method; assay type: functional
[3] = test system: Enterobacter cloacae; assay: Antimicrobial activity against tetracycline-susceptible Enterobacter cloacae isolate 108 by CLSI dilution method; assay type: functional; summary of the method: as §1
[4] = test system: Streptococcus pneumoniae; assay: Antimicrobial activity against tetracycline-susceptible Streptococcus pneumoniae isolate 106 by CLSI dilution method; assay type: functional; summary of the method: as §1
[5] = test system: Escherichia coli; assay: Antimicrobial activity against tetracycline-resistant Escherichia coli isolate 155 harboring tetA gene by CLSI dilution method; assay type: functional
[6] = test system: Escherichia coli; assay: Antimicrobial activity against tetracycline-susceptible Escherichia coli isolate 107 by CLSI dilution method; assay type: functional; summary of the method: as §1
[7] = Cmax in Sprague-Dawley rat at 1 mg/kg, iv administered as single dose measured after 24 to 48 hrs; assay type: ADME, organism-based; design: dose 1 mg/kg, route intravenous; details: in vivo
Summary of the method: (§2)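 Sprague-Dawley rats (n = 3) were fasted overnight (minimum 12 h) and given a single dose, iv 1 mg/kg or oral 10 mg/kg, in sterile water. Samples were taken over 24–48 h. PK parameters came from noncompartmental analysis.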

[8] = test system: Staphylococcus aureus; assay: Antimicrobial activity against tetracycline-susceptible Staphylococcus aureus isolate 101 by CLSI dilution method; assay type: functional
[9] = Clearance in Sprague-Dawley rat at 1 mg/kg, iv administered as single dose measured after 24 to 48 hrs; assay type: ADME, organism-based; design: dose 1 mg/kg, route intravenous; details: in vivo; summary of the method: as §2
[10] = test system: Acinetobacter baumannii; assay: Antimicrobial activity against tetracycline-susceptible Acinetobacter baumannii isolate 110 by CLSI dilution method; assay type: functional; summary of the method: as §1
[11] = test system: Staphylococcus aureus; assay: Antimicrobial activity against tetracycline-resistant Staphylococcus aureus isolate 158 harboring tetK gene by CLSI dilution method; assay type: functional
[12] = test system: Staphylococcus aureus; assay: Antimicrobial activity against methicillin-, tetracycline-resistant Staphylococcus aureus isolate 161 harboring tetM gene by CLSI dilution method; assay type: functional
[13] = test system: Enterococcus faecalis; assay: Antimicrobial activity against tetracycline-resistant Enterococcus faecalis isolate 159 harboring […] gene by CLSI dilution method; assay type: functional
[14] = Elimination half life in Sprague-Dawley rat at 1 mg/kg, iv administered as single dose; assay type: ADME, organism-based; design: dose 1 mg/kg, route intravenous; details: in vivo, read-out: beta t1/2 (converted); summary of the method: as §2
[15] = test system: Staphylococcus aureus; assay: Antimicrobial activity against tetracycline-susceptible Staphylococcus aureus Smith isolate 100 infected in iv dosed mouse systemic infection model assessed as survival of mouse administered 60 mins post infection measured up to 48 hrs; assay type: functional; details: Smith isolate 100, iv, read-out: PD50
Summary of the method: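 Mouse septicemia model with S. aureus ATCC 13709 mixed with 5% mucin, given intraperitoneally at 2.1×10^6 cfu/mouse. Compound was dosed intravenously 60 min after infection at 0.3–30 mg/kg in sterile water, 6 mice/dose group, with untreated infection controls. Survival was followed over 48 h. PD50 was derived by Probit analysis with 95% CI.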

[16] = test system: Streptococcus pneumoniae; assay: Antimicrobial activity against tetracycline-resistant Streptococcus pneumoniae isolate 160 harboring tetM gene by CLSI dilution method; assay type: functional
[17] = AUC (0 to infinity) in Sprague-Dawley rat at 1 mg/kg, iv administered as single dose measured after 24 to 48 hrs; assay type: ADME, organism-based; design: time infinity, dose 1 mg/kg, route intravenous; details: plasma; summary of the method: as §2
[18] = test system: Rattus norvegicus; assay: Oral bioavailability in Sprague-Dawley rat at 10 mg/kg administered as single dose; assay type: ADME, organism-based; details: in vivo; summary of the method: as §2
[19] = test system: Staphylococcus aureus; assay: Antimicrobial activity against tetracycline-susceptible Staphylococcus aureus Smith isolate 100 infected in po dosed mouse systemic infection model assessed as survival of mouse administered 60 mins post infection measured after 48 hrs; assay type: functional; details: Smith isolate 100, po, read-out: PD50
Summary of the method: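 Mouse septicemia model with S. aureus ATCC 13709 in 5% mucin, inoculated intraperitoneally at 2.1×10^6 cfu/mouse. Oral gavage dosing began 60 min post-infection at 0.3–30 mg/kg in sterile water, 6 mice/dose group, with untreated infection controls. Survival was assessed over 48 h. PD50 was obtained by Probit analysis with 95% CI.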

[20] = test system: Enterococcus faecalis; assay: Antimicrobial activity against tetracycline-susceptible Enterococcus faecalis isolate 103 by CLSI dilution method; assay type: functional; summary of the method: as §1
[21] = test system: Klebsiella pneumoniae; assay: Antimicrobial activity against tetracycline-susceptible Klebsiella pneumoniae isolate 109 by CLSI dilution method; assay type: functional; summary of the method: as §1
[22] = Apparent volume of distribution in Sprague-Dawley rat at 1 mg/kg, iv administered as single dose measured after 24 to 48 hrs; details: in vivo
[23] = test system: Staphylococcus aureus; assay: Antimicrobial activity against tetracycline-susceptible Staphylococcus aureus Smith isolate 100 by CLSI dilution method; assay type: functional

Structure (SMILES)	MIC [1]	MIC [2]	MIC [3]	MIC [4]	MIC [5]	MIC [6]	Cmax [7]	clearance [9]	MIC [10]	MIC [11]	MIC [12]	MIC [13]	half-life [14]	ED50 [15]	MIC [16]	AUC(0-inf) [17]	MIC [20]	MIC [21]	Vd [22]	MIC [23]	also measured
CN(C)[C@@H]1C(O)=C(C(N)=O)C(=O)[C@@]2(O)C(O)=C3C(=O)c4c(cc5ccc(CN6CC(F)C6)cc5c4O)C[C@H]3C[C@@H]12	> 32 µg/mL	16 µg/mL (≈ 29 µM)	8 µg/mL (≈ 14.5 µM)	0.125 µg/mL (≈ 0.227 µM)	8 µg/mL (≈ 14.5 µM)	2 µg/mL (≈ 3.63 µM)	814 ng/mL	4.82 mL/min/kg	1 µg/mL (≈ 1.81 µM)	0.5 µg/mL (≈ 0.907 µM)	2 µg/mL (≈ 3.63 µM)	2 µg/mL (≈ 3.63 µM)	3.35 h	0.36 mg/kg	0.25 µg/mL (≈ 0.453 µM)	3460 ng·h/mL	0.5 µg/mL (≈ 0.907 µM)	8 µg/mL (≈ 14.5 µM)	1.4 L/kg		MIC [8]: 0.5 µg/mL (≈ 0.907 µM); F [18]: 18%; ED50 [19]: 12.2 mg/kg
COc1c2c(c(O)c3cc(CNC4CC4)ccc13)C(=O)C1=C(O)[C@]3(O)C(=O)C(C(N)=O)=C(O)[C@@H](N(C)C)[C@@H]3C[C@@H]1C2	16 µg/mL (≈ 28.4 µM)	8 µg/mL (≈ 14.2 µM)	4 µg/mL (≈ 7.1 µM)	0.0156 µg/mL (≈ 0.0277 µM)	8 µg/mL (≈ 14.2 µM)	0.5 µg/mL (≈ 0.887 µM)	124 ng/mL	45.4 mL/min/kg	0.25 µg/mL (≈ 0.444 µM)	0.0313 µg/mL (≈ 0.0555 µM)	2 µg/mL (≈ 3.55 µM)	2 µg/mL (≈ 3.55 µM)	2.17 h	0.6 mg/kg	0.125 µg/mL (≈ 0.222 µM)	385 ng·h/mL	0.0625 µg/mL (≈ 0.111 µM)	2 µg/mL (≈ 3.55 µM)	8.4 L/kg	0.25 µg/mL (≈ 0.444 µM)	MIC [8]: 0.0625 µg/mL (≈ 0.111 µM); F [18]: 12.5%
COc1c2c(c(O)c3cc(CNCC(C)C)ccc13)C(=O)C1=C(O)[C@]3(O)C(=O)C(C(N)=O)=C(O)[C@@H](N(C)C)[C@@H]3C[C@@H]1C2	16 µg/mL (≈ 27.6 µM)	8 µg/mL (≈ 13.8 µM)	2 µg/mL (≈ 3.45 µM)	0.0156 µg/mL (≈ 0.0269 µM)	4 µg/mL (≈ 6.9 µM)	1 µg/mL (≈ 1.73 µM)	414 ng/mL	20.5 mL/min/kg	0.25 µg/mL (≈ 0.431 µM)	0.016 µg/mL (≈ 0.0276 µM)	2 µg/mL (≈ 3.45 µM)	2 µg/mL (≈ 3.45 µM)	5.4 h	< 0.3 mg/kg	0.125 µg/mL (≈ 0.216 µM)	815 ng·h/mL	0.0625 µg/mL (≈ 0.108 µM)	1 µg/mL (≈ 1.73 µM)	9.6 L/kg	0.5 µg/mL (≈ 0.863 µM)	F [18]: 2.7%
COc1c2c(c(O)c3cc(CN4CCC4)ccc13)C(=O)C1=C(O)[C@]3(O)C(=O)C(C(N)=O)=C(O)[C@@H](N(C)C)[C@@H]3C[C@@H]1C2	32 µg/mL (≈ 56.8 µM)	8 µg/mL (≈ 14.2 µM)	1 µg/mL (≈ 1.77 µM)	0.0156 µg/mL (≈ 0.0277 µM)	8 µg/mL (≈ 14.2 µM)	0.25 µg/mL (≈ 0.444 µM)	618 ng/mL	10.2 mL/min/kg	1 µg/mL (≈ 1.77 µM)	0.0625 µg/mL (≈ 0.111 µM)	0.5 µg/mL (≈ 0.887 µM)	1 µg/mL (≈ 1.77 µM)	5.26 h	0.36 mg/kg	0.0625 µg/mL (≈ 0.111 µM)	1650 ng·h/mL	0.0625 µg/mL (≈ 0.111 µM)	1 µg/mL (≈ 1.77 µM)	4.65 L/kg	0.0625 µg/mL (≈ 0.111 µM)	MIC [8]: 0.0625 µg/mL (≈ 0.111 µM); ED50 [19]: > 20 mg/kg
CC(C)CNCc1ccc2cc3c(c(O)c2c1)C(=O)C1=C(O)[C@]2(O)C(=O)C(C(N)=O)=C(O)[C@@H](N(C)C)[C@@H]2C[C@@H]1C3	32 µg/mL (≈ 58.2 µM)	4 µg/mL (≈ 7.28 µM)	2 µg/mL (≈ 3.64 µM)	0.0156 µg/mL (≈ 0.0284 µM)	4 µg/mL (≈ 7.28 µM)	1 µg/mL (≈ 1.82 µM)	891 ng/mL	6.22 mL/min/kg	0.5 µg/mL (≈ 0.91 µM)	0.25 µg/mL (≈ 0.455 µM)	4 µg/mL (≈ 7.28 µM)	4 µg/mL (≈ 7.28 µM)	5.87 h	0.62 mg/kg	0.25 µg/mL (≈ 0.455 µM)	2680 ng·h/mL	0.5 µg/mL (≈ 0.91 µM)	4 µg/mL (≈ 7.28 µM)	3.16 L/kg	1 µg/mL (≈ 1.82 µM)	MIC [8]: 0.25 µg/mL (≈ 0.455 µM); F [18]: 1.9%
COCCNCc1ccc2cc3c(c(O)c2c1)C(=O)C1=C(O)[C@]2(O)C(=O)C(C(N)=O)=C(O)[C@@H](N(C)C)[C@@H]2C[C@@H]1C3	32 µg/mL (≈ 58 µM)	8 µg/mL (≈ 14.5 µM)	2 µg/mL (≈ 3.63 µM)	0.0156 µg/mL (≈ 0.0283 µM)	8 µg/mL (≈ 14.5 µM)	1 µg/mL (≈ 1.81 µM)	633 ng/mL	8.43 mL/min/kg	1 µg/mL (≈ 1.81 µM)	0.5 µg/mL (≈ 0.906 µM)	4 µg/mL (≈ 7.25 µM)	8 µg/mL (≈ 14.5 µM)	5.19 h	0.43 mg/kg	0.5 µg/mL (≈ 0.906 µM)	1980 ng·h/mL	0.5 µg/mL (≈ 0.906 µM)	4 µg/mL (≈ 7.25 µM)	3.78 L/kg	1 µg/mL (≈ 1.81 µM)	MIC [8]: 0.25 µg/mL (≈ 0.453 µM); F [18]: 2.8%
CN(C)[C@@H]1C(O)=C(C(N)=O)C(=O)[C@@]2(O)C(O)=C3C(=O)c4c(O)cccc4[C@@](C)(O)[C@H]3C[C@@H]12 [TETRACYCLINE]							583 ng/mL							0.35 mg/kg						0.25 µg/mL (≈ 0.563 µM)	ED50 [19]: 8.1 mg/kg
